In ChEMBL document CHEMBL5653631, “A Potent and Selective ULK1 Inhibitor Suppresses Autophagy and Sensitizes Cancer Cells to Nutrient Stress” (iScience, 2018):
Each block holds one molecule with its values, some of them ahead of it.

Legend:
[1] = target: Serine/threonine-protein kinase 10 (Homo sapiens) (UniProt O94804); test: Inhibition of human recombinant LOK at 500 nM related to control ULK1
[2] = target: T1, Serine/threonine-protein kinase TAO2 (Homo sapiens) (UniProt Q9UL54); test: Inhibition of human recombinant TAO2 at 500 nM in presence of ATP by radiometric assay relative to control
T1 sequence (whole entry): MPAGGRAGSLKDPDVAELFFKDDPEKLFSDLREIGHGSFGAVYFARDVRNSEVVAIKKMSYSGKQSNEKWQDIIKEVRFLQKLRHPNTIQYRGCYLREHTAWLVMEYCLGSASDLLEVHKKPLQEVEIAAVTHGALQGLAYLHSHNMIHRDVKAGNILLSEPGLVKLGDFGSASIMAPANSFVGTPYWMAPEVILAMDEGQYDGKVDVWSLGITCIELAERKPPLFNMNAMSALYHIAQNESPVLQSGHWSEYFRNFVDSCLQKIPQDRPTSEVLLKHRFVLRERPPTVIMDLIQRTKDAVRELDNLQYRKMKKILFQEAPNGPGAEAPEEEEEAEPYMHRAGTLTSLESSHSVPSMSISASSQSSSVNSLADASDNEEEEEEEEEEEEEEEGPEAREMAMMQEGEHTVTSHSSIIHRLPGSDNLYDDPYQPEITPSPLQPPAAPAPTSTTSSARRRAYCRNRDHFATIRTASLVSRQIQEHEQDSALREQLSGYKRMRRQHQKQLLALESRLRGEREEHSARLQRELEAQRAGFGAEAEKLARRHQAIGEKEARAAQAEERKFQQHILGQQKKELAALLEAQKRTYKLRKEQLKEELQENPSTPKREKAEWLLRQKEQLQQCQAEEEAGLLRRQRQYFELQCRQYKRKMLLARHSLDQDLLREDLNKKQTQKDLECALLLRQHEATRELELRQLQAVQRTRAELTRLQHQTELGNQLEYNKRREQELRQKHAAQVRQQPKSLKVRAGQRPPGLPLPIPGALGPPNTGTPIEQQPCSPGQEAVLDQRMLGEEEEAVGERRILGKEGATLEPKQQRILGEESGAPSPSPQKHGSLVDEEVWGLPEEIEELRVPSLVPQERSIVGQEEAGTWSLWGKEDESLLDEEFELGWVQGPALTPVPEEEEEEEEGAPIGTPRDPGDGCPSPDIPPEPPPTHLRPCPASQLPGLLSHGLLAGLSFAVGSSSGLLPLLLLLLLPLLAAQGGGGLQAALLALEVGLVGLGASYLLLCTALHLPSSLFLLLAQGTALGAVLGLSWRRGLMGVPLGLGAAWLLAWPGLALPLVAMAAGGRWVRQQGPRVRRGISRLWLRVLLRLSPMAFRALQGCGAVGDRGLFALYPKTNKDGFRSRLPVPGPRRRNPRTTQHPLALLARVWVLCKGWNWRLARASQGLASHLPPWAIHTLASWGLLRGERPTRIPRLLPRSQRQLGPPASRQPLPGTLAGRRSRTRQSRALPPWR

[3] = target: Casein kinase II subunit alpha' (Homo sapiens) (UniProt P19784); test: Inhibition of human recombinant CK2a2 at 500 nM related to control ULK1
[4] = target: Mitogen-activated protein kinase 1 (Homo sapiens) (UniProt P28482); test: Inhibition of human recombinant Erk2 at 15 nM related to control ULK1
[5] = target: Serine/threonine-protein kinase 4 (Homo sapiens) (UniProt Q13043); test: Inhibition of human recombinant MST1 at 15 nM related to control ULK1
[6] = target: Serine/threonine-protein kinase Nek6 (Homo sapiens) (UniProt Q9HC98); test: Inhibition of human recombinant NEK6 at 15 nM in presence of ATP by radiometric assay relative to control
[7] = target: Tyrosine-protein kinase Fer (Homo sapiens) (UniProt P16591); test: Inhibition of human recombinant FER at 40 nM in presence of ATP by radiometric assay relative to control
[8] = target: T2, Aurora kinase C (Homo sapiens) (UniProt Q9UQB9); test: Inhibition of human recombinant AurC at 40 nM related to control ULK1
T2 sequence (whole entry): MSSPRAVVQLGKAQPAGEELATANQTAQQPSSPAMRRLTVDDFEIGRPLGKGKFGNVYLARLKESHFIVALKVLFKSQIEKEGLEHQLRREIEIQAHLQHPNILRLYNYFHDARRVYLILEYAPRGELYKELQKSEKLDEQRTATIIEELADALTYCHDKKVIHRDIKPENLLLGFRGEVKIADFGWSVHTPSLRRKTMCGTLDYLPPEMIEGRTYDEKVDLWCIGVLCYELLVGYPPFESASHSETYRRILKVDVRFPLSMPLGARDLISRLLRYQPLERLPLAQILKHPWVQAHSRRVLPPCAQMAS
Outline: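 Radiometric activity assays in a panel of 327 human recombinant kinases, each run in duplicate at one inhibitor concentration. Activity remaining is expressed as percent of vehicle control, and percent inhibition is calculated as 100% minus percent activity remaining.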

[9] = target: T3, Tyrosine-protein kinase ITK/TSK (Homo sapiens) (UniProt Q08881); test: Inhibition of human recombinant ITK at 40 nM in presence of ATP by radiometric assay relative to control
T3 sequence (whole entry): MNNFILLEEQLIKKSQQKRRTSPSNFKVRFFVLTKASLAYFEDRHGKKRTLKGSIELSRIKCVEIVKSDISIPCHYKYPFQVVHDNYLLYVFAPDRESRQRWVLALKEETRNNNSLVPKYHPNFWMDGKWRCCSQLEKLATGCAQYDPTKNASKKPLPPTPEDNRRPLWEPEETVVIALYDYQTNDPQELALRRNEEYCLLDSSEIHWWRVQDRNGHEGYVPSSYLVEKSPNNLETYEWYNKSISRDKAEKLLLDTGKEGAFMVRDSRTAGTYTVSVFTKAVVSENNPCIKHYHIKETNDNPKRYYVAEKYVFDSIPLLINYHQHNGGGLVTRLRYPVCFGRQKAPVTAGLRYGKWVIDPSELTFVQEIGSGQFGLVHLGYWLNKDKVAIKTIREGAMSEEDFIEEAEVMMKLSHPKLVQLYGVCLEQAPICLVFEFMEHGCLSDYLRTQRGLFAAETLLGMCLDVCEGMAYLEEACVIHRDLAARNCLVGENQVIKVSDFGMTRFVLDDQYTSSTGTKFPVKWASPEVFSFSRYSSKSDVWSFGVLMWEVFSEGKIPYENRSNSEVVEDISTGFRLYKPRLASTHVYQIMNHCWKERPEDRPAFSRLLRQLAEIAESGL

Serine/threonine-protein kinase 10 (Homo sapiens), sequence (O94804 whole entry, looked up): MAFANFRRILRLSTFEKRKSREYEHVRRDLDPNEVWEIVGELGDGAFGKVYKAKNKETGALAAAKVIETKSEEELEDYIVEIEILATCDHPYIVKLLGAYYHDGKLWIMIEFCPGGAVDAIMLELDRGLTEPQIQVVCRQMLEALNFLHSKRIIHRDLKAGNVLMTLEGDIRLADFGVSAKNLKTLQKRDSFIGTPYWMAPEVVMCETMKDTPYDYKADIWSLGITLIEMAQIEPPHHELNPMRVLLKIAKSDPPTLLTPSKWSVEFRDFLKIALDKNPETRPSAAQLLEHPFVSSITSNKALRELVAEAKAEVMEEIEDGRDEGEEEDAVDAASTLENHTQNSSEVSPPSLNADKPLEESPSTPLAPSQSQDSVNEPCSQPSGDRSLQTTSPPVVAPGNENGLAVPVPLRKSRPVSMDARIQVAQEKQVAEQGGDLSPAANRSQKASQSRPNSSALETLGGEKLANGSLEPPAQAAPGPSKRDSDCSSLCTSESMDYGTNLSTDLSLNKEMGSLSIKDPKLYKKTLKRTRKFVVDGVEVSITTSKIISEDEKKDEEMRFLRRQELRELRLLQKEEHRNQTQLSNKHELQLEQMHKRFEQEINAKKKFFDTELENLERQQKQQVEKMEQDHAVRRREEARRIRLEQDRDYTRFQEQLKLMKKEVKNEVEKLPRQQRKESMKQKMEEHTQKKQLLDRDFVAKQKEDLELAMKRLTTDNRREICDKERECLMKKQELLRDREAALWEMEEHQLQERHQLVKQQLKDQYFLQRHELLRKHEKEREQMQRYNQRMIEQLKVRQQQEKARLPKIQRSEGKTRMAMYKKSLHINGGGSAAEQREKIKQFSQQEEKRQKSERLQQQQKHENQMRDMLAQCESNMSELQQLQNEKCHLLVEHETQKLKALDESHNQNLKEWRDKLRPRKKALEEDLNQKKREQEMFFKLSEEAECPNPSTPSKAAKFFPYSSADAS
Serine/threonine-protein kinase Nek6 (Homo sapiens), sequence (Q9HC98 whole entry): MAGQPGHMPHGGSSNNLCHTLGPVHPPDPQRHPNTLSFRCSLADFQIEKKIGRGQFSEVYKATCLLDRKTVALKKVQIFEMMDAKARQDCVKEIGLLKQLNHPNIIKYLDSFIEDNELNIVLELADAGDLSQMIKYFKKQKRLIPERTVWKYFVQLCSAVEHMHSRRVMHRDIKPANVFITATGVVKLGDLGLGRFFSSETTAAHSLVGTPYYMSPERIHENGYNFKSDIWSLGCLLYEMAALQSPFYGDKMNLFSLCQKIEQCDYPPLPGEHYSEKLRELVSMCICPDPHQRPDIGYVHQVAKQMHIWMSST
Casein kinase II subunit alpha' (Homo sapiens), sequence (P19784 whole entry, looked up): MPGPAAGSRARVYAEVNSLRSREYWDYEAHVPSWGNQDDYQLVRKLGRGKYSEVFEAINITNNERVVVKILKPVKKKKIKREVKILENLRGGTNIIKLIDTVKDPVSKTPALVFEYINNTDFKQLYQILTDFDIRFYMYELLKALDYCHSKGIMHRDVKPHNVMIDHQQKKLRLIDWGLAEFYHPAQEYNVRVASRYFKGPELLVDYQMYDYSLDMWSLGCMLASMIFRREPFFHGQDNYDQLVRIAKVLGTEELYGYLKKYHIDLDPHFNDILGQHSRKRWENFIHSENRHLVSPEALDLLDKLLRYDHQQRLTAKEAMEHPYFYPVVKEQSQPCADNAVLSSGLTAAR
Serine/threonine-protein kinase 4 (Homo sapiens), sequence (Q13043 whole entry, looked up): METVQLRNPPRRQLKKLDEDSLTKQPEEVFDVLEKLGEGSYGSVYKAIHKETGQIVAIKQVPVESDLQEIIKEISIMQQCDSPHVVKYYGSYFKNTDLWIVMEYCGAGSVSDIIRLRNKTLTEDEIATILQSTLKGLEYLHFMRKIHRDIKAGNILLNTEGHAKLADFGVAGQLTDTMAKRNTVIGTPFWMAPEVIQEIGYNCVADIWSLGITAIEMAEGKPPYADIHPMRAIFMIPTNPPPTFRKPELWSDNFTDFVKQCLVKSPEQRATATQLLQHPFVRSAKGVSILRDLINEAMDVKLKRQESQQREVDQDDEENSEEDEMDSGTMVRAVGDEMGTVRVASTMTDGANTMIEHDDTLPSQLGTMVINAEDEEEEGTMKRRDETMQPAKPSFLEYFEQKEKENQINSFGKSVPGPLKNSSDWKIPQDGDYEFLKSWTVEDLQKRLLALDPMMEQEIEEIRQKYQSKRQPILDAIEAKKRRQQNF
Mitogen-activated protein kinase 1 (Homo sapiens), sequence (P28482 whole entry): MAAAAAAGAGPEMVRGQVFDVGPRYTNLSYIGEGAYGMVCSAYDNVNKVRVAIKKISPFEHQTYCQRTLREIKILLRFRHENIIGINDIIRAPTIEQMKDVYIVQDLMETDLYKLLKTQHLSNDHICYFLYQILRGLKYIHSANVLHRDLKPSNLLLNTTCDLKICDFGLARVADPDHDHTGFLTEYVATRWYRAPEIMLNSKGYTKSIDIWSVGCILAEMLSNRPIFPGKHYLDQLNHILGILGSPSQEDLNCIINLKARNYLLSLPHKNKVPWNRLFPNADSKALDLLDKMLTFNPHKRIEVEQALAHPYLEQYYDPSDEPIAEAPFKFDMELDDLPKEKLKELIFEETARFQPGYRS
Tyrosine-protein kinase Fer (Homo sapiens), sequence (P16591 whole entry, looked up): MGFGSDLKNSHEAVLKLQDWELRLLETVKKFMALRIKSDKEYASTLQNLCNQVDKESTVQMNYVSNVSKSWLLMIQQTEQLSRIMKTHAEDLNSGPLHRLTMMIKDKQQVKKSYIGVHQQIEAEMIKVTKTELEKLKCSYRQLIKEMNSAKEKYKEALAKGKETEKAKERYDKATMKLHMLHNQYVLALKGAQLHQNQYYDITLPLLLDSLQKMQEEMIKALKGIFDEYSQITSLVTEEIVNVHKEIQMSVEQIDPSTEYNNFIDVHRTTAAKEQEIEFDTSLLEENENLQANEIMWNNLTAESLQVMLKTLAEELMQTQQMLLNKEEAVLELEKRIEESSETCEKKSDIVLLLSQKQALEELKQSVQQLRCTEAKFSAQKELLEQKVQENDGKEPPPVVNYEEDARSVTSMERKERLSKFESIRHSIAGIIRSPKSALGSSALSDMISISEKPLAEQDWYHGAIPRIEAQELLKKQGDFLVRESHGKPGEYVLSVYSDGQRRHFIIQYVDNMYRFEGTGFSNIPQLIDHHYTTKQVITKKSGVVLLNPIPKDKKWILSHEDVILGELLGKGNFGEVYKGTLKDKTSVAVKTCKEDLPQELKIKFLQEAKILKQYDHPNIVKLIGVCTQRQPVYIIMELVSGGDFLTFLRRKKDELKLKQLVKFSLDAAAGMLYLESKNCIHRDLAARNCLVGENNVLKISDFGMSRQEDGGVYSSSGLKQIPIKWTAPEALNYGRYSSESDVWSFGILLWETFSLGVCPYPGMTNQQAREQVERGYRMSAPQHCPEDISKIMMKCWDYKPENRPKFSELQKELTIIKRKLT

fold change (FC) [1]: 0
inhibition [2]: 0%
fold change (FC) [3]: 0.07
SMILES: CNC(=O)c1ccccc1Oc1nc(Nc2cc(OC)c(OC)c(OC)c2)ncc1Br

fold change (FC) [4]: 0
fold change (FC) [5]: 0.03
inhibition [6]: 1%
SMILES: CC(C)[C@H](NC(=O)c1cc(-c2cnn3cc(-c4ccc(OCCN5CCCCC5)cc4)cnc23)cs1)C(F)(F)F

inhibition [7]: 0%
fold change (FC) [8]: 0
inhibition [9]: 0%
SMILES: O=C(N[C@@H](C1CC1)C(F)(F)F)c1cc(-c2cnn3cc(-c4ccc(F)cc4)cnc23)cs1
